{"data": "Experimental data gathered from unrelated publications", "PGR": "Progesterone receptor (PGR, Homo sapiens, UniProt P06401)", "MMP13": "Collagenase 3 (MMP13, Homo sapiens, UniProt P45452)", "note": "Protocols differ between the studies behind these lines."}
{"Compound": "COc1ccc(S(=O)(=O)N2CCCCC2)cc1C", "target": "PGR", "observed": "ligand displacement", "technique": "radioligand", "tested at": "10 µM", "inhibition [%]": "< 30"}
{"Compound": "COc1cc(Nc2ncc(F)c(Nc3ccc4c(n3)NC(=O)C(C)(C)O4)n2)cc(OC)c1OC", "target": "Calcium/calmodulin-dependent protein kinase type II subunit gamma (CAMK2G, Homo sapiens, UniProt Q13555)", "observed": "binding", "technique": "competition with immobilised ligand", "tested at": "10 µM", "inhibition [%]": 47}
{"Compound": "C#Cc1n[nH]c2c(-c3cn([C@@H](C)c4ccccn4)c(=O)[nH]c3=O)cc(F)cc12", "target": "Serine/threonine-protein kinase Sgk1 (SGK1, Homo sapiens, UniProt O00141)", "observed": "enzyme activity", "mode": "inhibitor", "tested at": "0.1 µM", "inhibition [%]": -0.7}
{"Compound": "Cn1cc(-c2cc(F)cc(N3CCn4c(cc5c4CCCC5)C3=O)c2CO)cc(Nc2ccc(N3CCN(C4COC4)CC3)cn2)c1=O", "target": "Tyrosine-protein kinase Tec (TEC, Homo sapiens, UniProt P42680)", "observed": "enzyme activity", "mode": "inhibitor", "tested at": "0.1 µM", "inhibition [%]": -3}
{"Compound": "COCc1c(-c2cc3cc(C)cc(OC)c3s2)c2c(N)ncnn2c1CN1CCNC(=O)C1", "target": "Beta-3 adrenergic receptor (ADRB3, Homo sapiens, UniProt P13945)", "observed": "ligand displacement", "technique": "radioligand", "tested at": "10 µM", "inhibition [%]": 9}
{"Compound": "C#Cc1n[nH]c2c(-c3cn([C@@H](C)c4ccccc4)c(=O)[nH]c3=O)cc(F)cc12", "target": "Dual specificity protein kinase CLK2 (CLK2, Homo sapiens, UniProt P49760)", "observed": "enzyme activity", "mode": "inhibitor", "tested at": "0.1 µM", "inhibition [%]": 3.8}
{"Compound": "C[C@H](C(=O)N[C@H]1COc2ccccc2[C@@H]1S(C)(=O)=O)c1ccc(F)cc1", "target": "MMP13", "observed": "enzyme activity", "mode": "inhibitor", "tested at": "10 µM", "inhibition [%]": -4}
{"Compound": "CC(C)C[C@H](NC(=O)[C@H](Cc1ccccc1)NC(=O)c1cnccn1)B(O)O", "target": "Chymase (CMA1, Homo sapiens, UniProt P23946)", "observed": "enzyme activity", "mode": "inhibitor", "tested at": "33 µM", "inhibition [%]": 84.2}
{"Compound": "O=C(Nc1cccnn1)N1CCN([C@@H]2CCOc3cc(C(F)(F)F)ccc32)CC1", "target": "Prostaglandin E2 receptor EP2 subtype (PTGER2, Homo sapiens, UniProt P43116)", "observed": "cell-free assay", "tested at": "20 µM", "inhibition [%]": -13}
{"Compound": "COc1ccc2[nH]c(C(O)c3ccc(Cl)cc3)c(CCNC(C)=O)c2c1 (centres unmarked)", "target": "Calmodulin-1 (CALM1, Homo sapiens, UniProt P0DP23)", "observed": "enzyme activity", "mode": "inhibitor", "tested at": "50 µM", "inhibition [%]": "40 to 50"}
{"Compound": "CCOC(=O)c1ccc(OC(=O)CCCCCNC(=N)N)cc1", "target": "MMP13", "observed": "enzyme activity", "mode": "inhibitor", "tested at": "10 µM", "inhibition [%]": 13}
{"Compound": "c1ccc(C(NCCNC(c2ccccc2)c2ccccc2)c2ccccc2)cc1", "target": "Adenosine receptor A2b (ADORA2B, Homo sapiens, UniProt P29275)", "observed": "cell-free assay", "tested at": "10 µM", "inhibition [%]": -2}
{"Compound": "Cc1nc(C(C)(C)NC(=O)O[C@@H]2CN3CCC2CC3)cs1", "target": "N-terminal Xaa-Pro-Lys N-methyltransferase 1 (Homo sapiens, UniProt Q9BV86)", "observed": "enzyme activity", "mode": "inhibitor", "technique": "fluorescence", "tested at": "100 µM", "inhibition [%]": "< 50"}
{"Compound": "CN(CCN1CCC(OC(=O)Nc2ccccc2-c2ccccc2)CC1)C(=O)c1ccc(CN2CCC(C(N)=O)CC2)cc1", "target": "PGR", "observed": "ligand displacement", "technique": "radioligand", "tested at": "1 µM", "inhibition [%]": 0}
